{
  "source": "ChEMBL document CHEMBL4304784",
  "about": "“Discovery of new potent dual sigma receptor/GluN2b ligands with antioxidant property as neuroprotective agents” (Eur J Med Chem, 2019)",
  "data": [
    {"test_system": "not listed separately", "assay": "Cytotoxicity against human Hep3B cells assessed as cell viability at 50 uM incubated for 48 hrs by MTT assay relative to control", "format": "cell-based, Hep 3B2", "conditions": "read-out: Activity", "outline": "(§1)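 Cells kept in DMEM Glutamax with 10% FBS and antibiotic/antimycotic at 37 °C, 5% CO2. Plated at 2x10^3 cells/well 24 h before dosing. Compounds taken from DMSO and diluted in medium, final DMSO ≤1.0%. Exposure 48 h, then MTT added for 4 h at 37 °C. Read as A595 minus A655. Triplicates, at least three independent experiments, mean ± SEM.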", "units": {"viability at 48 h, 50 µM": "%"}, "values": [
      {"smiles": "O=C1CCc2ccccc2N1CCCCN1CCC2(CC1)OCc1ccccc12", "viability at 48 h, 50 µM": 38}
    ]},
    {"test_system": "not listed separately", "assay": "Antioxidant activity assessed as H2O2 radical scavenging activity", "format": "functional", "conditions": "not given", "outline": "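Compounds at 0.05, 0.1, 0.2 and 0.4 mg/mL in phosphate buffer pH 7.4. 0.353 mL of 4 mM H2O2 in phosphate buffer added to 2.0 mL of each solution, absorbance read at 239 nm. Percent inhibition calculated from absorbances relative to control. Triplicate, mean ± SEM.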", "units": {"IC50": "µg/mL"}, "values": [
      {"smiles": "O=C1CCc2ccccc2N1CCCCN1CCC2(CC1)OCc1ccccc12", "IC50": 84.56}
    ]},
    {"test_system": "not listed separately", "assay": "Cytotoxicity against human HeLa cells assessed as cell viability at 10 uM incubated for 48 hrs by MTT assay relative to control", "format": "cell-based", "conditions": "read-out: Activity", "outline": "as §1", "units": {"viability at 48 h, 10 µM": "%"}, "values": [
      {"smiles": "O=C1CCc2ccccc2N1CCCCN1CCC2(CC1)OCc1ccccc12", "viability at 48 h, 10 µM": 92}
    ]},
    {"test_system": "not listed separately", "assay": "Cytotoxicity against human Hep3B cells assessed as cell viability at 10 uM incubated for 48 hrs by MTT assay relative to control", "format": "cell-based, Hep 3B2", "conditions": "read-out: Activity", "outline": "as §1", "units": {"viability at 48 h, 10 µM": "%"}, "values": [
      {"smiles": "O=C1CCc2ccccc2N1CCCCN1CCC2(CC1)OCc1ccccc12", "viability at 48 h, 10 µM": 61}
    ]},
    {"test_system": "not listed separately", "assay": "Cytotoxicity against human SH-SY5Y cells assessed as cell viability at 25 uM incubated for 48 hrs by MTT assay (reference value: 100 +/- 12.00%)", "format": "cell-based", "conditions": "read-out: Activity", "outline": "as §1", "units": {"viability at 48 h, 25 µM": "%"}, "values": [
      {"smiles": "O=C1CCc2ccccc2N1CCCCN1CCC2(CC1)OCc1ccccc12", "viability at 48 h, 25 µM": "88 to 107"}
    ]},
    {"test_system": "not listed separately", "assay": "Cytotoxicity against human HeLa cells assessed as cell viability at 25 uM incubated for 48 hrs by MTT assay relative to control", "format": "cell-based", "conditions": "read-out: Activity", "outline": "as §1", "units": {"viability at 48 h, 25 µM": "%"}, "values": [
      {"smiles": "O=C1CCc2ccccc2N1CCCCN1CCC2(CC1)OCc1ccccc12", "viability at 48 h, 25 µM": 78}
    ]},
    {"test_system": "not listed separately", "assay": "Cytotoxicity against human SH-SY5Y cells assessed as cell viability at 10 uM incubated for 48 hrs by MTT assay (reference value: 100 +/- 12.00%)", "format": "cell-based", "conditions": "read-out: Activity", "outline": "as §1", "units": {"viability at 48 h, 10 µM": "%"}, "values": [
      {"smiles": "O=C1CCc2ccccc2N1CCCCN1CCC2(CC1)OCc1ccccc12", "viability at 48 h, 10 µM": 116}
    ]},
    {"test_system": "not listed separately", "assay": "Antioxidant activity assessed as ABTS radical scavenging activity incubated for 40 mins", "format": "functional", "conditions": "not given", "outline": "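Test compound at 0.05, 0.1, 0.2 and 0.4 mg/mL (200 µL) added to 1.8 mL ethanolic ABTS 7mM. Incubated 40 min at room temperature, absorbance read at 735 nm against ABTS solution. Percent inhibition computed from absorbances and used to derive IC50. Triplicate, mean ± SEM; ascorbic acid as reference.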", "units": {"IC50": "µg/mL"}, "values": [
      {"smiles": "O=C1CCc2ccccc2N1CCCCN1CCC2(CC1)OCc1ccccc12", "IC50": 78.8}
    ]},
    {"test_system": "not listed separately", "assay": "Cytotoxicity against human SH-SY5Y cells assessed as cell viability at 100 uM incubated for 48 hrs by MTT assay (reference value: 100 +/- 12.00%)", "format": "cell-based", "conditions": "read-out: Activity", "outline": "as §1", "units": {"viability at 48 h, 100 µM": "%"}, "values": [
      {"smiles": "O=C1CCc2ccccc2N1CCCCN1CCC2(CC1)OCc1ccccc12", "viability at 48 h, 100 µM": 16}
    ]},
    {"target": "Sigma non-opioid intracellular receptor 1 (Cavia porcellus, UniProt Q60492)", "sequence (Q60492 whole entry)": "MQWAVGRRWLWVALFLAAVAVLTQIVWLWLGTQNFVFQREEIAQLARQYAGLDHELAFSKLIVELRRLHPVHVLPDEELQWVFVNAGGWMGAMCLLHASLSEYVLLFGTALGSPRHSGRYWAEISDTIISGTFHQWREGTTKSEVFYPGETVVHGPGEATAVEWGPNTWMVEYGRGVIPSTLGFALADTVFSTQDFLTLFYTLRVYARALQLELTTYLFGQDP", "assay": "Displacement of [3H]-(+)-pentazocine from sigma1 receptor in guinea pig brain cortex membranes incubated for 120 mins by solid scintillation counting method", "format": "cell membranes", "conditions": "not given", "outline": "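Guinea pig brain cortex membranes (about 100 µg protein) with 2 nM [3H]-(+)-pentazocine in 50 mM TRIS pH 7.4 at 37 °C. Non-specific binding defined with 10 µM unlabeled (+)-pentazocine. Six concentrations, 10^-5 to 10^-10 M, in duplicate. 120 min with shaking, filtration, solid scintillator counting.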", "units": {"Ki": "µM"}, "values": [
      {"smiles": "O=C1CCc2ccccc2N1CCCCN1CCC2(CC1)OCc1ccccc12", "Ki": 0.018}
    ]},
    {"test_system": "not listed separately", "assay": "Cytotoxicity against human HeLa cells assessed as cell viability at 100 uM incubated for 48 hrs by MTT assay relative to control", "format": "cell-based", "conditions": "read-out: Activity", "outline": "as §1", "units": {"viability at 48 h, 100 µM": "%"}, "values": [
      {"smiles": "O=C1CCc2ccccc2N1CCCCN1CCC2(CC1)OCc1ccccc12", "viability at 48 h, 100 µM": 31}
    ]},
    {"test_system": "not listed separately", "assay": "Cytotoxicity against human Hep3B cells assessed as decrease in cell viability incubated for 48 hrs by MTT assay", "format": "cell-based, Hep 3B2", "conditions": "read-out: LD50", "outline": "(§2)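 Cells kept in DMEM Glutamax with 10% FBS and antibiotic/antimycotic at 37 °C, 5% CO2. Seeded 24 h before dosing (SH-SY5Y at 2x10^3 cells/well). Compounds in DMSO serially diluted in medium, final DMSO 1.0%, exposure 48 h. MTT added for 4 h at 37 °C, read A595 minus A655. LD50 from linear regression of dose-log response curves; triplicates, three experiments, mean ± SEM.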", "units": {"CC50 at 48 h": "µM"}, "values": [
      {"smiles": "O=C1CCc2ccccc2N1CCCCN1CCC2(CC1)OCc1ccccc12", "CC50 at 48 h": 50}
    ]},
    {"target": "Glutamate NMDA receptor; GRIN1/GRIN2B (Homo sapiens, UniProt Q05586+Q13224)", "sequence (Q13224 whole entry, other chains not shown)": "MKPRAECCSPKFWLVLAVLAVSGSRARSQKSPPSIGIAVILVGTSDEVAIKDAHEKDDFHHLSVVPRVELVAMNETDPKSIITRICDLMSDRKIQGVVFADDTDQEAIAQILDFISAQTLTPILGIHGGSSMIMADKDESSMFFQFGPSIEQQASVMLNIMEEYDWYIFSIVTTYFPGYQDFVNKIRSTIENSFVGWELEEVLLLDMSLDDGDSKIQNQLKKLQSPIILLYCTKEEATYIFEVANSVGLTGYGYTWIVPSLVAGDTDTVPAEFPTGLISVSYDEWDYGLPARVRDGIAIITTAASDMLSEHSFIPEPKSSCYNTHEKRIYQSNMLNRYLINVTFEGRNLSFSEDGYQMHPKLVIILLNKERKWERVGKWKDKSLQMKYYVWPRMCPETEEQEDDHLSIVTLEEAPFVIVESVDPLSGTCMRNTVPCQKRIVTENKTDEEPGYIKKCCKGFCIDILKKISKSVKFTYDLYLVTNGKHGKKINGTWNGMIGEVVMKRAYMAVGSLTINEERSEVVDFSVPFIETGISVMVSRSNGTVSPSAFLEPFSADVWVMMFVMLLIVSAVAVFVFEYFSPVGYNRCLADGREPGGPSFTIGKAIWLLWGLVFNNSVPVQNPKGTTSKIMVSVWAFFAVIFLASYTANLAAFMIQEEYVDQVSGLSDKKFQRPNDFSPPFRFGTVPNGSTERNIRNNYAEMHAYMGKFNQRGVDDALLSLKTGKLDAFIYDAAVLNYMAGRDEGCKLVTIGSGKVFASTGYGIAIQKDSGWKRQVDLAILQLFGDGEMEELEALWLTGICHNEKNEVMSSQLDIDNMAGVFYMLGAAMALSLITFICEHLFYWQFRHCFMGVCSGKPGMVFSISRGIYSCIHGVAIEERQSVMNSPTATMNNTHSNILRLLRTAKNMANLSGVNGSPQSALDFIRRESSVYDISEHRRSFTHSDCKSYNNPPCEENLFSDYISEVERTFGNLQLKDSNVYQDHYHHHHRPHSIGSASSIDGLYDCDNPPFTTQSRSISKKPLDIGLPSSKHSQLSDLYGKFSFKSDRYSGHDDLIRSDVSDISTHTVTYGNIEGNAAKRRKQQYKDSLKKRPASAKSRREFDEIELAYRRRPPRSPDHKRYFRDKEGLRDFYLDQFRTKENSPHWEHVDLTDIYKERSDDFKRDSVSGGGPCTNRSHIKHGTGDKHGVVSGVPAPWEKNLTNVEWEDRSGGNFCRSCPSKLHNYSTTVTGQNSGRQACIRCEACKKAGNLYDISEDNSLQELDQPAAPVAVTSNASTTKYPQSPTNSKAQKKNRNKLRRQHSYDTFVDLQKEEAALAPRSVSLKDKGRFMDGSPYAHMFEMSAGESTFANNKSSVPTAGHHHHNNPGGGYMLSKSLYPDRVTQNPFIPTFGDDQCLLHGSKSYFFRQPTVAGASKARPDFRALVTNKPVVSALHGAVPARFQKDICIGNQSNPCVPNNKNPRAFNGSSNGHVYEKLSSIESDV", "assay": "Displacement of [3H]ifenprodil from GluN1a/GluN2B (unknown origin) expressed in mouse L(tk-) cell membranes after 120 mins by solid scintillation counting method", "conditions": "not given", "outline": "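Membranes (about 20 μg protein) from mouse L(tk-) cells stably carrying GluN1a/GluN2B, induced with 4 μM dexamethasone and 4 μM ketamine for 24 h. Incubated with 5 nM [3H]ifenprodil in 5 mM TRIS/1 mM EDTA pH 7.5 at 37 °C, 120 min. Non-specific binding defined with 10 μM ifenprodil.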", "units": {"Ki": "µM"}, "values": [
      {"smiles": "O=C1CCc2ccccc2N1CCCCN1CCC2(CC1)OCc1ccccc12", "Ki": 0.005}
    ]},
    {"test_system": "not listed separately", "assay": "Cytotoxicity against human Hep3B cells assessed as cell viability at 100 uM incubated for 48 hrs by MTT assay relative to control", "format": "cell-based, Hep 3B2", "conditions": "read-out: Activity", "outline": "as §1", "units": {"viability at 48 h, 100 µM": "%"}, "values": [
      {"smiles": "O=C1CCc2ccccc2N1CCCCN1CCC2(CC1)OCc1ccccc12", "viability at 48 h, 100 µM": 10}
    ]},
    {"test_system": "not listed separately", "assay": "Selectivity ratio of Ki for sigma1 receptor in guinea pig brain membranes to Ki for sigma2 receptor in rat liver membranes", "format": "cell membranes", "conditions": "not given", "values": [
      {"smiles": "O=C1CCc2ccccc2N1CCCCN1CCC2(CC1)OCc1ccccc12", "Ratio Ki": 0.5}
    ]},
    {"test_system": "not listed separately", "assay": "Cytotoxicity against human HeLa cells assessed as cell viability at 50 uM incubated for 48 hrs by MTT assay relative to control", "format": "cell-based", "conditions": "read-out: Activity", "outline": "as §1", "units": {"viability at 48 h, 50 µM": "%"}, "values": [
      {"smiles": "O=C1CCc2ccccc2N1CCCCN1CCC2(CC1)OCc1ccccc12", "viability at 48 h, 50 µM": 45}
    ]},
    {"target": "T1, Sigma intracellular receptor 2 (Rattus norvegicus, UniProt Q5U3Y7)", "T1 sequence (Q5U3Y7 whole entry)": "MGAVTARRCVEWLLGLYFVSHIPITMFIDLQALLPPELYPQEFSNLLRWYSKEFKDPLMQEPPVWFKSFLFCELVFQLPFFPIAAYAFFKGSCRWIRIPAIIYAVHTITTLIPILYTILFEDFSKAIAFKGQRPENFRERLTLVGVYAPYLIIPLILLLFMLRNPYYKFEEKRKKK", "assay": "Displacement of [3H]-di-o-tolylguanidine from sigma2 receptor in rat liver membranes in the presence of sigma1 receptor ligand (+)-pentazocine incubated for 120 mins by scintillation counting method", "format": "cell membranes", "conditions": "not given", "outline": "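Rat liver membranes (about 100 µg protein) with 3 nM [3H]di-o-tolylguanidine in 50 mM TRIS pH 8.0 containing 500 nM (+)-pentazocine, at rt. Non-specific binding defined with 10 µM unlabeled DTG. Concentrations 10^-5 to 10^-10 M, in duplicate. 120 min, filtration, scintillation counting. Three independent experiments, mean ± SEM.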", "units": {"Ki": "µM"}, "values": [
      {"smiles": "O=C1CCc2ccccc2N1CCCCN1CCC2(CC1)OCc1ccccc12", "Ki": 0.034}
    ]},
    {"test_system": "not listed separately", "assay": "Cytotoxicity against human Hep3B cells assessed as cell viability at 25 uM incubated for 48 hrs by MTT assay relative to control", "format": "cell-based, Hep 3B2", "conditions": "read-out: Activity", "outline": "as §1", "units": {"viability at 48 h, 25 µM": "%"}, "values": [
      {"smiles": "O=C1CCc2ccccc2N1CCCCN1CCC2(CC1)OCc1ccccc12", "viability at 48 h, 25 µM": 67}
    ]},
    {"test_system": "not listed separately", "assay": "Selectivity ratio of Ki for sigma2 receptor in rat liver membranes to Ki for GluN1a/GluN2B (unknown origin) expressed in mouse L(tk-) cell membranes", "format": "cell-based", "conditions": "not given", "values": [
      {"smiles": "O=C1CCc2ccccc2N1CCCCN1CCC2(CC1)OCc1ccccc12", "Ratio Ki": 6.8}
    ]},
    {"test_system": "not listed separately", "assay": "Cytotoxicity against human SH-SY5Y cells assessed as decrease in cell viability incubated for 48 hrs by MTT assay", "format": "cell-based", "conditions": "read-out: LD50", "outline": "as §2", "units": {"CC50 at 48 h": "µM"}, "values": [
      {"smiles": "O=C1CCc2ccccc2N1CCCCN1CCC2(CC1)OCc1ccccc12", "CC50 at 48 h": 60}
    ]},
    {"test_system": "not listed separately", "assay": "Cytotoxicity against human SH-SY5Y cells assessed as cell viability at 50 uM incubated for 48 hrs by MTT assay (reference value: 100 +/- 12.00%)", "format": "cell-based", "conditions": "read-out: Activity", "outline": "as §1", "units": {"viability at 48 h, 50 µM": "%"}, "values": [
      {"smiles": "O=C1CCc2ccccc2N1CCCCN1CCC2(CC1)OCc1ccccc12", "viability at 48 h, 50 µM": 40}
    ]},
    {"test_system": "SH-SY5Y", "assay": "Neuroprotective activity against H2O2-induced toxicity in human SH-SY5Y cells assessed as cell viability at 25 uM pretreated for 48 hrs followed by H2O2 challenge and measured after 4 hrs by MTT assay (reference value: 18 +/- 2.64%)", "format": "functional", "conditions": "read-out: Activity", "units": {"viability at 25 µM": "%"}, "values": [
      {"smiles": "O=C1CCc2ccccc2N1CCCCN1CCC2(CC1)OCc1ccccc12", "viability at 25 µM": 97}
    ]},
    {"test_system": "not listed separately", "assay": "Cytotoxicity against human HeLa cells assessed as decrease in cell viability incubated for 48 hrs by MTT assay", "format": "cell-based", "conditions": "read-out: LD50", "outline": "as §2", "units": {"CC50 at 48 h": "µM"}, "values": [
      {"smiles": "O=C1CCc2ccccc2N1CCCCN1CCC2(CC1)OCc1ccccc12", "CC50 at 48 h": 55}
    ]}
  ]
}
